Legend:
Format in all cases: functional, cell-based
VCaP = experiment: Antiproliferative activity against human VCaP cells assessed as reduction in cell viability
In short: (§1)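 Human prostate cancer cells taken from exponential-phase culture, seeded at 8000–12,000 cells/well and allowed 24 h recovery. Compounds then added at 10 half-log concentrations in triplicate, with medium-only controls, for a total 96 h exposure. After a PBS wash, cells stained with propidium iodide plus 0.1% Triton X-100 for 1–2 h at room temperature. Fluorescence read (ex 530/em 620 nm) as attached viable cells. IC50 from 4-parameter curve fit, geometric mean of three independent experiments.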

LNCaP = experiment: Antiproliferative activity against human LNCaP cells assessed as reduction in cell viability
In short: as §1, with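 “temperature.” for “temperature. Fluorescence read (ex 530/em 620 nm) as attached viable cells.”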

CWR22R = experiment: Antiproliferative activity against human 22Rv1 cells assessed as reduction in cell viability; in short: as §1
DU-145 = experiment: Antiproliferative activity against human DU-145 cells assessed as reduction in cell viability; in short: as §1

SMILES	IC50 (VCaP)	IC50 (LNCaP; Homo sapiens, LNCaP)	IC50 (CWR22R; Homo sapiens, 22Rv1)	IC50 (DU-145; Homo sapiens, DU-145)	IC50 (LNCaP; lncap)	IC50 (CWR22R; cwr22r)	IC50 (DU-145; du-145)
CC(O)(C[S+]([O-])c1ccc(F)cc1F)C(=O)Nc1ccc([N+](=O)[O-])cc1C(F)(F)F (stereo not drawn)	> 100 µM	24.4 µM	51.1 µM	> 100 µM	–	–	–
CC(O)(C[S+]([O-])c1ccccn1)C(=O)Nc1ccc(C#N)c(C(F)(F)F)c1 (stereo not drawn)	> 100 µM	> 100 µM	> 100 µM	> 100 µM	–	–	–
CC(O)(C[S+]([O-])c1ccc(C(F)(F)F)cn1)C(=O)Nc1ccc([N+](=O)[O-])cc1C(F)(F)F (stereo not drawn)	> 100 µM	> 100 µM	> 100 µM	> 100 µM	–	–	–
CC(O)(C[S+]([O-])c1ccc(F)c(F)c1)C(=O)Nc1ccc([N+](=O)[O-])cc1C(F)(F)F (single isomer, unassigned)	> 100 µM	> 100 µM	> 100 µM	> 100 µM	–	–	–
CC(O)(C[S+]([O-])c1ccc(OC(F)(F)F)cc1)C(=O)Nc1ccc([N+](=O)[O-])cc1C(F)(F)F (stereo not drawn)	> 100 µM	> 100 µM	> 100 µM	> 100 µM	–	–	–
CC(O)(C[S+]([O-])c1ccc(C(F)(F)F)cn1)C(=O)Nc1ccc(C#N)c(C(F)(F)F)c1 (stereo in doubt; form 1)	> 100 µM	95.4 µM	65.5 µM	100 µM	–	–	–
CC(O)(C[S+]([O-])c1ccc(OC(F)(F)F)cc1)C(=O)Nc1ccc(C#N)c(C(F)(F)F)c1 (stereo not drawn)	53.5 µM	36.2 µM	41.2 µM	52.1 µM	–	–	–
CC(O)(C[S+]([O-])c1ccccn1)C(=O)Nc1ccc([N+](=O)[O-])cc1C(F)(F)F (stereo not drawn)	100 µM	> 100 µM	> 100 µM	> 100 µM	–	–	–
CC(O)(C[S+]([O-])c1ccc(C(F)(F)F)cn1)C(=O)Nc1ccc(C#N)c(C(F)(F)F)c1 (stereo in doubt; form 2)	–	–	–	–	> 100 µM	77 µM	> 100 µM
CC(O)(C[S+]([O-])c1ccc(C(F)(F)F)cc1)C(=O)Nc1ccc([N+](=O)[O-])cc1C(F)(F)F (stereo not drawn)	24.2 µM	25.6 µM	21.1 µM	36.5 µM	–	–	–
CC(O)(C[S+]([O-])c1ccccc1OC(F)(F)F)C(=O)Nc1ccc([N+](=O)[O-])cc1C(F)(F)F (stereo not drawn)	20.7 µM	9.09 µM	15.2 µM	31.1 µM	–	–	–

From ChEMBL document CHEMBL4706676 (Bioorg Med Chem Lett, 2021)
